How the values were obtained:
[1] = target: T1, Protein kinase C gamma type (Homo sapiens, UniProt P05129); test: Inhibitory activity of 10 uM compound against protein kinase C-gamma using histone as substrate
[2] = target: T2, Protein kinase C beta type (Homo sapiens, UniProt P05771); test: Inhibitory concentration against human protein kinase C-betaII using histone as substrate
Target sequence in this assay (P05771 whole entry): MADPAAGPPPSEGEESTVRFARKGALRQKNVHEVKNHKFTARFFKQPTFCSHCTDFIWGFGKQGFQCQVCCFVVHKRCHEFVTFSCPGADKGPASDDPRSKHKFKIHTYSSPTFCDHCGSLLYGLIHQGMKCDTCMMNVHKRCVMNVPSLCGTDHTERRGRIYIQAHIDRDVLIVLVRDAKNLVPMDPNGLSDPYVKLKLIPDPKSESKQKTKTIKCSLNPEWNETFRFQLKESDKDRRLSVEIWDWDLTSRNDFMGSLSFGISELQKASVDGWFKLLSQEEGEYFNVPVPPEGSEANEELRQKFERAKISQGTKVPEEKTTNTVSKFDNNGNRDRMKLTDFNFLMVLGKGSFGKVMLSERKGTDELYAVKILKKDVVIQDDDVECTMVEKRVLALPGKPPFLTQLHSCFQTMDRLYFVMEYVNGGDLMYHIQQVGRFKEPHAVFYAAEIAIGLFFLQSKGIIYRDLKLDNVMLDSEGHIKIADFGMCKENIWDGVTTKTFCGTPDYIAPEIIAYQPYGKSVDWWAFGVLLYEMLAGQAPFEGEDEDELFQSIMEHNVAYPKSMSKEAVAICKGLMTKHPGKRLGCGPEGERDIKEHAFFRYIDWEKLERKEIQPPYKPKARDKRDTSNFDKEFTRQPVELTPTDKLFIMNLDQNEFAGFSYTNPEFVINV

[3] = target: T3, Protein kinase C alpha type (Homo sapiens, UniProt P17252); test: Inhibitory activity of 10 uM compound against protein kinase C-alpha using histone as substrate
[4] = target: T1, Protein kinase C gamma type; test: Inhibition of protein kinase C-gamma
[5] = target: T3, Protein kinase C alpha type; test: Inhibitory concentration against protein kinase C-alpha using histone as substrate
[6] = target: T2, Protein kinase C beta type; test: Inhibition of protein kinase C-betaII at 10 uM
Target sequence in this assay (P05771 2-671 limits assumed): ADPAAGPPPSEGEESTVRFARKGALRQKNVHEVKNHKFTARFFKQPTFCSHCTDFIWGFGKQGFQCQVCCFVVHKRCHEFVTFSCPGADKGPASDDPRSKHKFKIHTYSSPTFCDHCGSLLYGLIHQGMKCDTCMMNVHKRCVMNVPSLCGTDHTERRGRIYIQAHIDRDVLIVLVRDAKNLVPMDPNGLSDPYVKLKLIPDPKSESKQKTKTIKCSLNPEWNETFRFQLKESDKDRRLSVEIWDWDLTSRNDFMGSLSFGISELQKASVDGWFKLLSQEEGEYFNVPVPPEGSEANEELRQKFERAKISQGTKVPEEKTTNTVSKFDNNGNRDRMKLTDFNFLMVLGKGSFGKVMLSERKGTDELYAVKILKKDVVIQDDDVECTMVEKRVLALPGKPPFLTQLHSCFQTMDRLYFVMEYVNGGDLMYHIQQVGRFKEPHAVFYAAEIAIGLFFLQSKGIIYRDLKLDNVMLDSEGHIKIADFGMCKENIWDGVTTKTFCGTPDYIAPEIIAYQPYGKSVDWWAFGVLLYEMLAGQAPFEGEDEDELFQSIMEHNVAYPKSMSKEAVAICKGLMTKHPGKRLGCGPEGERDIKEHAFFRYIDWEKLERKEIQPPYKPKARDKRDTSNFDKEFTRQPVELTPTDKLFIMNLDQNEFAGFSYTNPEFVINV

[7] = target: Glycogen synthase kinase-3 beta (Homo sapiens, UniProt P49841); test: Effective concentration of compound against glycogen synthase kinase-3 in HEK293 cells; type: functional, cell-based
In short: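 HEK293 cells exposed to compound; glycogen synthase activity then measured in cell extracts as ¹⁴C-UDP glucose incorporation into glycogen. EC₅₀ averaged from triplicate determinations.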

Sequence of Glycogen synthase kinase-3 beta (P49841 whole entry): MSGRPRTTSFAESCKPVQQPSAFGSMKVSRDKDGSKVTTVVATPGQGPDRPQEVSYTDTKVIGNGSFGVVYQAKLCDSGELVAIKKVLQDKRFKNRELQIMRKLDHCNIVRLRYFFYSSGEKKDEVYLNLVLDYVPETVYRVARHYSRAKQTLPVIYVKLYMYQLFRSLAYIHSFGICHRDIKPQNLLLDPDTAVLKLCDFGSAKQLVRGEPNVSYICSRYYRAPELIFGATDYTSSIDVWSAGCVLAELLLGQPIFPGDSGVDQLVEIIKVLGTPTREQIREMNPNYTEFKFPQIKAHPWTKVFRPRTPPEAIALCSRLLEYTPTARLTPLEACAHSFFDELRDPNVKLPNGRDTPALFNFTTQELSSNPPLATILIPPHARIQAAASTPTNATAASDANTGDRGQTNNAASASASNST

| Structure (SMILES) | inhibition [1] | IC50 [2] | inhibition [3] | IC50 [4] | IC50 [5] | inhibition [6] | EC50 [7] |
| --- | --- | --- | --- | --- | --- | --- | --- |
| COc1ccccc1C1=C(c2cn(CCCO)c3ncccc23)C(=O)NC1=O | < 50% | 1.44 µM | 50% | – | – | – | – |
| COc1ccccc1C1=C(c2cn(CCCNS(C)(=O)=O)c3ncccc23)C(=O)NC1=O | – | 1.88 µM | – | 8.6 µM | 4.7 µM | – | – |
| O=C1NC(=O)C(c2cn(CCCO)c3ncccc23)=C1c1ccccc1C(F)(F)F | 50% | 1.85 µM | 50% | – | – | – | – |
| O=C1NC(=O)C(c2cn(CCCO)c3ncccc23)=C1c1ccc(F)cc1Cl | < 50% | 2.38 µM | – | – | 4.5 µM | – | – |
| O=C1NC(=O)C(c2cn(CCCO)c3ncccc23)=C1c1cccs1 | < 50% | – | < 50% | – | – | < 50% | – |
| [Cl-].[Li+] [CHLOROLITHIUM] | – | – | – | – | – | – | > 3000 µM |
| O=C1NC(=O)C(c2cn(CCCO)c3ncccc23)=C1c1ccccn1 | < 50% | – | < 50% | – | – | < 50% | – |
| COc1ccccc1C1=C(c2cn(CCCNC=O)c3ncccc23)C(=O)NC1=O | – | 2.73 µM | < 50% | 8.7 µM | – | – | – |

Second part, led by results:

| inhibition [1] | IC50 [2] | inhibition [3] | IC50 [4] | IC50 [5] | inhibition [6] | Structure (SMILES) | EC50 [7] |
| --- | --- | --- | --- | --- | --- | --- | --- |
| < 50% | 1.1 µM | 50% | – | – | – | COc1ccccc1C1=C(c2cn(CCCN)c3ncccc23)C(=O)NC1=O | – |
| – | 0.73 µM | – | 5.5 µM | 4.4 µM | – | O=C1NC(=O)C(c2cn(CCCO)c3ncccc23)=C1c1ccccc1Cl | – |
| < 50% | 1.07 µM | < 50% | – | – | – | CCn1cc(C2=C(c3cn(CCCO)c4ncccc34)C(=O)NC2=O)c2cccnc21 | – |
| 50% | 0.27 µM | – | – | 3.6 µM | – | O=C1NC(=O)C(c2cn(CCCO)c3ncccc23)=C1c1cccc2ccccc12 | – |
| – | 0.24 µM | – | 2.8 µM | 1.4 µM | – | CN(C)CCCn1cc(C2=C(c3cccc4ccccc34)C(=O)NC2=O)c2cccnc21 | – |
| – | 1.16 µM | – | 3.6 µM | 4 µM | – | CN(C)CCCn1cc(C2=C(c3ccccc3Cl)C(=O)NC2=O)c2cccnc21 | – |
| – | 0.89 µM | < 50% | 6 µM | – | – | COc1ccccc1C1=C(c2cn(CCCNS(N)(=O)=O)c3ncccc23)C(=O)NC1=O | – |

Source: ChEMBL document CHEMBL1146654, “3-(7-Azaindolyl)-4-arylmaleimides as potent, selective inhibitors of glycogen synthase kinase-3” (Bioorg Med Chem Lett, 2004)
